In ChEMBL document CHEMBL4825662 (J Med Chem, 2021):

Key:
[1] = Half life in human hepatocytes at 3 uM measured up to 60 mins by LC-MS/MS analysis; type: ADME, cell-based, Hepatocyte
[2] = Cmax in Sprague-Dawley rat at 10 mg/kg, po measured after 0.02 to 24 hrs by UHPLC-TOF method; type: ADME, organism-based; parameters: route oral, dose 10 mg/kg, time 0.02-24 hrs; conditions: in vivo
[3] = Half life in CD1 mouse at 1 mg/kg, iv measured after 0.03 to 24 hrs by UHPLC-TOF method; type: ADME, organism-based; conditions: in vivo, time 0.03-24 hrs
[4] = Half life in Sprague-Dawley rat at 1 mg/kg, iv measured after 0.02 to 24 hrs by UHPLC-TOF method; type: ADME, organism-based; conditions: in vivo, time 0.02-24 hrs
Salmonella typhimurium = test: Genotoxicity in Salmonella typhimurium by Ames test; type: functional, organism-based; conditions: Salmonella enterica subsp. enterica serovar Typhimurium
[5] = Half life in human liver microsomes preincubated followed by NADPH addition and measured up to 45 mins by LC-MS/MS analysis; type: ADME, Microsome
[6] = Cmax in Beagle dog at 3 mg/kg, po measured after 0.03 to 24 hrs by UHPLC-TOF method; type: ADME, organism-based, Canis lupus familiaris; parameters: route oral, dose 3 mg/kg, time 0.03-24 hrs; conditions: in vivo
[7] = Intrinsic clearance in human hepatocytes at 3 uM assessed per million cells measured up to 60 mins by LC-MS/MS analysis; type: ADME, cell-based, Hepatocyte; conditions: read-out: CLH
[8] = Apparent permeability across apical to basolateral side in MDCK-MDR1 cells at 10 uM measured at 60 mins by LC-MS/MS analysis; type: ADME, cell-based, Canis lupus familiaris; conditions: dog, MDCK-MDR1
[9] = Oral bioavailability in CD1 mouse at 10 mg/kg measured after 0.03 to 24 hrs by UHPLC-TOF method; type: ADME, organism-based; conditions: in vivo, time 0.03-24 hrs
In short: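 Male CD-1 mice, acclimatized and individually housed, dosed IV and PO as amorphous-solid suspension. Terminal cardiac-puncture blood into heparinized tubes on wet ice, centrifuged at 4 °C within 15 min; plasma snap-frozen at −20 °C. IV arm sampled 2 min–24 h, oral arm 5 min–24 h. Plasma analysed by UHPLC-quadrupole-TOF MS.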

[10] = Half life in Sprague-Dawley rat liver microsomes preincubated followed by NADPH addition and measured up to 45 mins by LC-MS/MS analysis; type: ADME, Microsome
[11] = Cmax in Sprague-Dawley rat at 5 mg/kg, po administered via gavage measured after 0.02 to 24 hrs by tandem liquid chromatography/mass spectrometry; type: ADME, organism-based; parameters: route oral, dose 5 mg/kg, time upper 24 hrs, time lower 0.02 hrs; conditions: in vivo
In short: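 Male Sprague–Dawley rats weighing 200–250 g, 3 per route, were used. The i.v. bolus was 1 mg/kg at 1 mg/mL in 40:60 dimethylacetamide/saline. Oral gavage doses were 5 or 10 mg/kg at 5 mg/mL in 1% methyl cellulose with 0.1% Tween 80. Heparinized blood was taken at 0.02–24 h (ten time points). Plasma was analyzed by LC-MS/MS after acetonitrile precipitation.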

[12] = Half life in Beagle dog at 0.3 mg/kg, iv measured after 0.03 to 24 hrs by UHPLC-TOF method; type: ADME, organism-based, Canis lupus familiaris; conditions: in vivo, time 0.03-24 hrs
In short: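 Dogs dosed IV as a suspension of amorphous solid. Serial blood at 2, 5, 15 min and 1, 2, 4, 8, 12, 24 h into heparinized tubes, centrifuged at 4 °C for 10 min at 3000g. Plasma snap-frozen and stored at −20 °C, then analysed by UHPLC-TOF.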

[13] = Protein binding in rat plasma assessed as unbound fraction at 5 uM by LC-MS/MS analysis based equilibrium dialysis method; type: ADME, cell-free
[14] = Clearance in Beagle dog at 0.3 mg/kg, iv measured after 0.03 to 24 hrs by UHPLC-TOF method; type: ADME, organism-based, Canis lupus familiaris; conditions: in vivo, time 0.03-24 hrs
[15] = Tmax in Sprague-Dawley rat at 10 mg/kg, po measured after 0.02 to 24 hrs by UHPLC-TOF method; type: ADME, organism-based; conditions: in vivo, 10 mg/kg, time 0.02-24 hrs
[16] = Antiviral activity against Respiratory syncytial virus B by Plaque reduction assay; type: functional
In short: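 RSV A and B laboratory strains and low-passage clinical isolates were used to infect Vero or HepG2 cultures for 48 h with compound at 0.01 nM to 100 μM. Plaques were then detected by immunostaining.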

[17] = Tmax in Beagle dog at 3 mg/kg, […] by UHPLC-TOF method; type: ADME, organism-based, Canis lupus familiaris; conditions: in vivo, po
[18] = Half life in rat hepatocytes at 3 uM measured up to 60 mins by LC-MS/MS analysis; type: ADME, cell-based, Hepatocyte
[19] = test system: Respiratory syncytial virus; test: Antiviral activity against Respiratory syncytial virus Memphis 37b infected in human HEp2 cells treated over 10 serial passages by plaque assay; type: functional, organism-based; conditions: HEp-2
[20] = Apparent permeability across basolateral side to apical side in MDCK-MDR1 cells at 10 uM measured at 60 mins by LC-MS/MS analysis; type: ADME, cell-based, Canis lupus familiaris; conditions: dog
[21] = Clearance in Sprague-Dawley rat at 50 mg/kg, po measured after 0.25 to 24 hrs by UHPLC-TOF method; type: ADME, organism-based; conditions: in vivo, time 0.25-24 hrs
Human orthopneumovirus = test: Antiviral activity against Respiratory syncytial virus A2 infected in Balb/C mouse assessed as reduction in viral titers in lung homogenates at 10 mg/kg, po treated 2 hrs prior to viral infection followed by compound redosing at 24 hrs and measured after 5 days post infection by plaque assay relative to control; type: functional, human respiratory syncytial virus; parameters: scale not given: the % may be the effect or the level left
In short: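 Female Balb/C mice aged 7–8 weeks, 6 per group, received two oral doses 2 h before and 24 h after intranasal inoculation with 5 × 10⁶ pfu of RSV A2. Mice were euthanized on day 5. Lung homogenate titers were determined by plaque assay on Vero cells and expressed as a percentage of the control group.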

[22] = Cardiotoxicity in dog assessed as effect on QT interval by telemetry; type: toxicity, Canis lupus familiaris
[23] = test system: Respiratory syncytial virus; test: Antiviral activity against Respiratory syncytial virus infected in human airway epithelial cells assessed as reduction in RSV titer at 10 nM preincubated for 2 hrs followed by viral infection and measured after 8 day post infection by luminescence assay relative to control; type: functional, HAE
In short: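 Primary HAE cells were differentiated for 61 days on type IV collagen-coated trans-well inserts (n = 3 cultures). Compound at 10 nM was given basolaterally for 2 h before apical inoculation with 4 × 10⁵ pfu of luciferase-expressing recombinant RSV. Apical virus titer was read by luminescence on days 7 and 8 post-infection and compared with untreated controls. Data are mean SD.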

[24] = Protein binding in human plasma assessed as unbound fraction at 5 uM by LC-MS/MS analysis based equilibrium dialysis method; type: ADME, cell-free
[25] = Cmax in Sprague-Dawley rat at 50 mg/kg, po measured after 0.02 to 24 hrs by UHPLC-TOF method; type: ADME, organism-based; parameters: route oral, dose 50 mg/kg, time 0.02-24 hrs; conditions: in vivo
[26] = Intrinsic clearance in Beagle dog hepatocytes at 3 uM assessed per million cells measured up to 60 mins by LC-MS/MS analysis; type: ADME, cell-based, Canis lupus familiaris, Hepatocyte; conditions: read-out: CLH
[27] = Intrinsic clearance in Sprague-Dawley rat liver microsomes preincubated followed by NADPH addition and measured up to 45 mins by LC-MS/MS analysis; type: ADME, Microsome
[28] = Oral bioavailability in Beagle dog at 3 mg/kg measured after 0.03 to 24 hrs by UHPLC-TOF method; type: ADME, organism-based, Canis lupus familiaris; conditions: Beagle, in vivo, time 0.03-24 hrs
In short: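 Dogs examined by a veterinary surgeon before each session, fed 2 h post-dose, water ad libitum, dosed as amorphous-solid suspension. Serial blood into heparinized tubes, centrifuged at 4 °C for 10 min at 3000g; plasma snap-frozen at −20 °C. IV sampling 2 min–24 h, oral 15 min–24 h. Plasma analysed by UHPLC-quadrupole-TOF MS.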

[29] = Clearance in CD1 mouse at 1 mg/kg, iv measured after 0.083 to 24 hrs by UHPLC-TOF method; type: ADME, organism-based; conditions: in vivo, time 0.083-24 hrs

NCc1ccc2c(c1)nc(CN1C(=O)C3(CC3)c3ccc(F)cc31)n2CCCC(F)(F)F [SISUNATOVIR]
half-life at 3 µM [1]: 3.52 h | Cmax [2]: 74.2 ng/mL | half-life [3]: 4.2 h | half-life [4]: 1.8 h | Activity (Salmonella typhimurium): Not toxic | half-life [5]: 0.533 h | Cmax [6]: 82.4 ng/mL | hepatocyte CLint at 3 µM [7]: 6.58 µL/min/1e6 cells | Papp A→B at 1 h, 10 µM [8]: 0.5 ×10⁻⁶ cm/s | bioavailability [9]: 46.4% | half-life [10]: 1.33 h | Cmax [11]: 74.2 ng/mL | half-life [12]: 12.3 h | fraction unbound at 5 µM [13]: 0.52 | clearance [14]: 17.8 mL/min/kg | Tmax [15]: 2.7 h | IC50 [16]: 1 nM | Tmax [17]: 4 h | half-life at 3 µM [18]: 1.55 h | EC50 [19]: 89 nM | Papp B→A at 1 h, 10 µM [20]: 73 ×10⁻⁶ cm/s | CL/F [21]: 164 mL/min/kg | Activity (Human orthopneumovirus): 92% | Activity [22]: Toxic | log(activity) [23]: 2.35 | fraction unbound at 5 µM [24]: 0.67 | Cmax [25]: 475 ng/mL | hepatocyte CLint at 3 µM [26]: 2.4 µL/min/1e6 cells | Microsomal intrinsic clearance [27]: 17 µL/min | bioavailability [28]: 44.2% | clearance [29]: 47.9 mL/min/kg
